98 compounds from ChEMBL document CHEMBL4513216, “Probing the Open Global Health Chemical Diversity Library for Multistage-Active Starting Points for Next-Generation Antimalarials” (ACS Infect Dis, 2020) can be followed below.

This series in a line: Toxicity liver stage against HepG2, at 10uM. The format is cell-based. Also on record: test concentration 10 uM, cell line HepG2-A16-CD81EGFP. To be noted: human, HepG2-A16-CD81EGFP cells; read-out: INHIBITION
Summed up:
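Uninfected HepG2-A16-CD81EGFP cells, 3 × 10^3 per well, 1536-well, plated on prespotted compound at 10 μM final, parasite-free screening media added to match infected plates; puromycin 10 μM positive, DMSO 0.5% negative; run in parallel with 48 h PbLuc assay at 37 °C, 5% CO2; viability by CellTiter-Glo luminescence, normalized to controls.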
Turning to `Cc1ccc2c(c1)Oc1ncccc1C(=O)N2`, the cytotoxicity at 10 µM was found to be 5.15%.

As for `CN1C[C@@H](NC(=O)c2ccccc2)C[C@H]1c1nc(-c2cnccn2)no1`, the cytotoxicity at 10 µM amounted to 9.68%. Next, `Cc1cc(C)n(Cc2ccc(-c3noc(C(=O)NCCO)n3)cc2)n1`: -9.45%; `O=C(NCCc1c[nH]c2ccccc12)C1(n2cnnn2)CCCCC1`: -0.321%; `CCOC(=O)NCc1nn(CCN2CCCC2)c(=O)c2ccccc12`: 9.66%. For the compound `COc1ccc(OC)c(S(=O)(=O)NCC2(OC)CCSC2)c1` (stereo not drawn), the cytotoxicity at 10 µM is -12.8%. For the compound `C1CN(CC2CCOCC2)Cc2c(CN3CCOCC3)nnn2C1`, the cytotoxicity at 10 µM is -143%. For the compound `NC1CCN(c2nccn3c(=O)[nH]nc23)CC1`, the cytotoxicity at 10 µM came to 3.65%. `O=C(CCn1cc(Cl)cn1)Nc1ncccn1`: the cytotoxicity at 10 µM is -5.32%. Turning to `CSc1[nH]nc(NC(=O)c2ccncc2)c1C#N`, the cytotoxicity at 10 µM was found to be 10.6%.

Take `Cc1c2ncn(CC(=O)NC(C)C)c(=O)c2nn1C`: the cytotoxicity at 10 µM was -5.26%.

In the case of `O=C(NCc1ccco1)c1[nH]nc2c1CS(=O)(=O)CC2`, the cytotoxicity at 10 µM stood at 14.8%. For `CC(Nc1ncnc2c1NC(=O)CN2)c1ccc2c(c1)OCO2` (stereo not drawn), the cytotoxicity at 10 µM amounted to 8.19%.

Consider `Cc1cc(C)nc(NC(=O)C(C)Oc2ccc3c(c2)OCO3)n1` (stereo not drawn), for which the cytotoxicity at 10 µM is -9.9%.

For the compound `Cc1cc(=O)n(CC(=O)NCCC(C)C)c(-c2cccc(Cl)c2)n1`, the cytotoxicity at 10 µM is -2.32%. Turning to `CC(=O)N1CCC(C(=O)N2CCC2c2nc(-c3ccc(C)s3)no2)CC1` (stereo not drawn), the cytotoxicity at 10 µM came to 3.15%. Next, `O=C(c1cncs1)N1CCC(c2cnccn2)CC1`: -23.2%; `O=C(O)c1ccccc1-c1ccc(CN2CCCC(O)C2)cc1` (stereo not drawn): -9.16%.

On to `CC(C)C(=O)N1CCCC(c2ncncc2-c2ccncc2)C1` (stereo not drawn), for which the cytotoxicity at 10 µM is -6.62%. Consider `CS(=O)(=O)N1CC2(CCN(CC3CCCCC3)C2)Cc2ccccc21` (stereo not drawn), for which the cytotoxicity at 10 µM was found to be 23.3%.

Turning to `O=C(CCOc1ccc(Cl)cc1)NCCCn1cccn1`, the cytotoxicity at 10 µM was -12.1%. On to `CN1CCC(O)(CNCc2ccc(F)c(C(F)(F)F)c2)CC1`, for which the cytotoxicity at 10 µM came out at 3.08%. `COc1ccccc1C(N)CC(C)C` (stereo not drawn): the cytotoxicity at 10 µM amounted to 6%. For `CN(C)CCCNC(=O)c1ccnc(OCc2ccccc2)c1`, the cytotoxicity at 10 µM is -11.5%. In the case of `CCOCC(O)CN1CCN(C(=O)c2ccncc2)CC1` (stereo not drawn), the cytotoxicity at 10 µM came to 10%. For the compound `Cc1ccc(C(=O)NCC2(O)CCOCC2)cc1F`, the cytotoxicity at 10 µM was found to be 6.79%.

As to `Cc1cc(C(=O)Nc2ccnc(OC3CCOC3)c2)c(C)o1` (stereo not drawn), the cytotoxicity at 10 µM is 6.66%.

For the compound `CCCn1nc(C(=O)N(C)Cc2cnn(C)c2)ccc1=O`, the cytotoxicity at 10 µM was -143%.

With `Cc1ncsc1CNc1cccc(OCCN2CCCC2)c1`, the cytotoxicity at 10 µM was -3.35%. Regarding `O=C(NCCSCc1ccc(Br)s1)C1CCCN(c2cnccn2)C1` (stereo not drawn), the cytotoxicity at 10 µM was 5.34%. As to `CC(C)(O)CSCCNC(=O)c1cc(F)ccc1F`, the cytotoxicity at 10 µM was -4.11%. On to `O=C(C1CCCN(Cc2ccccc2)C1)N1CCc2sccc2C1` (stereo not drawn), for which the cytotoxicity at 10 µM amounted to 2.41%.

Turning to `CNC(=O)NC(=O)CN1CCCN(CC(F)(F)F)CC1`, the cytotoxicity at 10 µM is -2.37%. In the case of `Cc1ncsc1CNC(=O)N1CCN(Cc2ccccc2)C[C@H]1C` it was -125%; in that of `Cc1cc(OCc2cccc(F)c2)ccc1NC(=O)C(C)NC(N)=O` (stereo not drawn), -1.47%; in that of `CC(C)n1cnnc1C1CCCN(S(=O)(=O)CCCC#N)C1` (stereo not drawn), -3.46%.

Regarding `CC(C)(CCS(C)(=O)=O)CNc1ccc2ccc(F)cc2n1`, the cytotoxicity at 10 µM was -6.01%. `Cc1csc(NC(=O)CN(C)CC2CCCN2c2cccnn2)n1` (stereo not drawn): the cytotoxicity at 10 µM was -5.82%. Take `CC(c1ccc(Cl)cc1)N1CCN(CCS(C)(=O)=O)CC1` (stereo not drawn): the cytotoxicity at 10 µM was -20.3%. Consider `CCc1cnc(CN(C(C)=O)C2CCN(CCS(C)(=O)=O)C2)o1` (stereo not drawn), for which the cytotoxicity at 10 µM was -17.8%. `Cc1nc(C)n(CC2CCCCN2CC(=O)Nc2cccnc2)n1` (stereo not drawn): the cytotoxicity at 10 µM was -12.4%. `COCC(=O)N1CCc2nc(NC(C)C)nc(NC(C)C)c2CC1`: the cytotoxicity at 10 µM was -104%.

For the compound `Cc1ccc(CNC(=O)c2nc3c(n2C)CCN(c2ncccn2)C3)o1`, the cytotoxicity at 10 µM is -119%. In the case of `COCC1CN(C(=O)c2ccnnc2)Cc2c1cnn2C` (stereo not drawn) it was -3.09%; in that of `COCc1noc(-c2ccc(N3CCCCC3COC)nc2)n1` (stereo not drawn), 1.69%. In the case of `O=C(N[C@@H]1c2ccccc2C[C@@H]1O)C1CCN(Cc2ccco2)CC1` it was -0.647%. On to `CC(C)(C)c1oc(C(N)=O)cc1CN1CCCCC1CN1CCOCC1` (stereo not drawn), for which the cytotoxicity at 10 µM was -11.2%.

On to `Cc1nccn1CCC1CCN(c2ncccn2)CC1`, for which the cytotoxicity at 10 µM was -3%. For the compound `Cc1csc2ncnc(N3CCCC(Cn4cc(C(C)(C)O)nn4)C3)c12` (stereo not drawn), the cytotoxicity at 10 µM was 2.74%.

Regarding `FC(F)(F)c1ccc(-n2ccnc2-c2cc3n(n2)CCNC3)cn1`, the cytotoxicity at 10 µM is -4.65%. Regarding `Cn1ncnc1-c1ccnc(N2CCC(C(O)c3cccs3)CC2)n1` (stereo not drawn), the cytotoxicity at 10 µM was -39.2%.

For the compound `Cc1cc(C)c(C(=O)N2CCC3(CCCN(CC(C)(C)C)C3)C2)[nH]1` (stereo not drawn), the cytotoxicity at 10 µM was -3.73%. As to `COCCN1CCC(CN(C)c2nc3c(s2)c(C)nn3C)C1` (stereo not drawn), the cytotoxicity at 10 µM is -4.36%. `CCc1cnc(N)nc1N1CCN(C(C)=O)CC1`: the cytotoxicity at 10 µM was -51.7%.

As for `CC(C)CN1CCc2[nH]cnc2C12CCN(C(=O)c1cc[nH]n1)CC2`, the cytotoxicity at 10 µM stood at 0.363%. `COCc1cc(N2CCN(Cc3ccncc3)CC2)n2nccc2n1`: the cytotoxicity at 10 µM is -6.32%. Turning to `O=C(O)C1(Oc2ccccc2)CCN(c2ccncc2)CC1`, the cytotoxicity at 10 µM was -3.99%.

`Cc1oc(-c2ccc(F)cc2F)nc1CN1C[C@@H](C)O[C@@H](C)C1`: the cytotoxicity at 10 µM was -39.9%.

For the compound `Cc1cnccc1CN(C)C1CCN(c2ncnc3[nH]cnc23)CC1`, the cytotoxicity at 10 µM was -42.9%. With `c1ccc(-c2cccc(-c3ccn(CCN4CCCCC4)n3)c2)nc1`, the cytotoxicity at 10 µM is -4.73%. Turning to `CCC[C@H]1CN(c2nccc(NCC)n2)C[C@@H]1NS(=O)(=O)N(C)C`, the cytotoxicity at 10 µM is -144%. As to `Cc1nn(CCNC(C)Cn2cncn2)c(C)c1Cl` (stereo not drawn), the cytotoxicity at 10 µM worked out at 13.4%. Consider `Cc1c(F)cccc1CN1CCn2nc(CNC(=O)N(C)C)cc2C1`, for which the cytotoxicity at 10 µM was -19.4%.

As to `Cc1c(CN2CCOCC2)c(O)n(CCO)c(=O)c1C#N`, the cytotoxicity at 10 µM was -2.78%. As to `CCc1nc(C)cn1C(=O)Nc1ccccc1`, the cytotoxicity at 10 µM is 2.52%. Next, `CC(C)C(=O)N1CCN(Cc2cc(-c3ccncc3)nn2C)CC1`: 0.59%. In the case of `CCN1CCN(c2ncc(-c3cc(C)no3)c(-c3ccoc3C)n2)CC1` it was 1.16%. In the case of `CC(C)Cc1cc(NC(=O)c2ccncc2)n(C)n1`, the cytotoxicity at 10 µM is -0.502%. For `CC(C)c1nccn1C1CCCN(C(=O)c2cc(C3CC3)on2)C1` (stereo not drawn), the cytotoxicity at 10 µM was -7.37%. Turning to `CC(C)c1n[nH]c(C2CN(C(=O)c3cnccn3)CCO2)n1` (stereo not drawn), the cytotoxicity at 10 µM is 2.16%. Next, `CCc1nc(C(=O)N2CCCC2)nn1-c1c(Cl)cccc1Cl`: -2.04%. For `CCOc1cc(C(=O)N2CCCC(c3nc(C)c(C)s3)C2)ccn1` (stereo not drawn), the cytotoxicity at 10 µM was -3.92%. In the case of `O=C(CN1CCCC1Cn1cccn1)NCCOc1cccc(F)c1` (stereo not drawn), the cytotoxicity at 10 µM was -3.54%. `CC(NS(C)(=O)=O)C(=O)N1CCCN(Cc2cscn2)CC1` (stereo not drawn): the cytotoxicity at 10 µM is -5.95%. Regarding `CC(C)C(=O)NCCNC(=O)CCOc1cccc(F)c1`, the cytotoxicity at 10 µM is -2.98%. As to `COC(=O)C(c1cc(F)ccc1F)N(C)C(=O)c1cnccn1` (stereo not drawn), the cytotoxicity at 10 µM is 6.43%.

In the case of `CCCc1n[nH]c(C2CN(C(=O)Cn3ccccc3=O)CCO2)n1` (stereo not drawn), the cytotoxicity at 10 µM was -1.33%. As for `CCc1nc2n(n1)CC(NCc1nc(-c3cccnc3)no1)CC2` (stereo not drawn), the cytotoxicity at 10 µM was -8.66%. For `Cc1nn(C)c(C)c1C1CCCN1C(=O)CCCn1cccn1` (stereo not drawn), the cytotoxicity at 10 µM was -0.685%.

As to `CNS(=O)(=O)c1ccc(C(=O)N2CCCC2c2cnn(C)c2)o1` (stereo not drawn), the cytotoxicity at 10 µM is -8.28%. In the case of `CCc1ccc(O)c(C(=O)NC2CCN(Cc3ccncc3)CC2)c1`, the cytotoxicity at 10 µM was 5.52%. On to `COCCCNC(=O)NCc1ccc(C)cc1`, for which the cytotoxicity at 10 µM was 3.37%. In the case of `CCOc1cccc(CNC(=O)NCC(O)c2cccc(F)c2)c1` (stereo not drawn) it was -2.92%. As for `Cc1noc([C@@H](C)NCc2cccc(Cl)c2)c1C(=O)O`, the cytotoxicity at 10 µM is -0.802%. On to `CCC(CN1CCCCC1)NC(=O)C1(c2ccc(F)cc2)CC1` (stereo not drawn), for which the cytotoxicity at 10 µM turned out to be 1.69%. As for `COc1ccc(C(C)(C)C)cc1CN1CCn2c(CO)nnc2C1`, the cytotoxicity at 10 µM was 10.4%. Next, `CC(C)CN1CCN(S(=O)(=O)c2cn(C)cn2)Cc2cccnc21`: -144%. Next, `Cc1cccc(CN2CCOC3(COCCN(CCN(C)C)C3)C2)n1` (stereo not drawn): -113%. For `Cn1cc(CN2CC(C(=O)Nc3ccccc3)C3(CCOCC3)C2)cn1` (stereo not drawn), the cytotoxicity at 10 µM was -1.96%. As for `CNC(=O)c1cc2c(nc1NCC(C)C)CCN(C)CC2`, the cytotoxicity at 10 µM is -153%. Take `CN(Cc1ccccn1)C(=O)c1nn(C)c2c1CCN(CC1CC1)C2`: the cytotoxicity at 10 µM was -1.68%. With `Cc1cc(CN2CC[C@H]3C[C@H](C(=O)Nc4cccnc4C)O[C@@H]3C2)no1`, the cytotoxicity at 10 µM was -67%. For the compound `Cn1nc(C(=O)N2CCOCC2)c2c1CN(CC1CC1)C2`, the cytotoxicity at 10 µM is -90.1%. `O=C1COC2(CCN(Cc3cccnc3)CC2)CN1c1ccccc1`: the cytotoxicity at 10 µM was -113%. For the compound `c1ccc(CN2CCn3c(Cn4cncn4)cnc3C2)nc1`, the cytotoxicity at 10 µM was -70.7%. `Cc1ccc2c(n1)N(CCN(C)C)CCN(C(=O)c1ccoc1)C2`: the cytotoxicity at 10 µM was -74.4%. On to `CCSc1ncc(CN2C[C@@H]3CC[C@H]2CN(C2CCOCC2)C3)cn1`, for which the cytotoxicity at 10 µM was -6.38%.

For the compound `COc1ccc(Cl)cc1S(=O)(=O)N1C[C@H]2CC[C@@H](C1)N(C)C2=O`, the cytotoxicity at 10 µM turned out to be 3.98%.
